ChEMBL document CHEMBL5104205, “Design and evaluation of poly-nitrogenous adjuvants capable of potentiating antibiotics in Gram-negative bacteria” (RSC Med Chem, 2022)
Values after ≈ are worked out from the molar mass of the structure shown.

How the values were obtained:
Escherichia coli [1] = test: Antibiotic adjuvant activity against Penicillin G-treated wild type Escherichia coli ATCC 25922 assessed as bacterial growth inhibition by broth microdilution assay; type: functional
How it was run: (§1)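 Broth microdilution per CLSI M100-S23. Antibiotics spanned 0–256 µg/mL (in DMSO or water), combined with adjuvant at 20, 50 or 100 µM (in DMSO). Inoculum was a 4–6 h culture in full-strength TSB. Plates ran 12–18 h at 37 °C, each treatment in triplicate. OD590 was blank-subtracted and normalized to vehicle growth. MIC is the lowest concentration giving ≥90% inhibition.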

Escherichia coli [2] = test: Antibiotic adjuvant activity against Ampicillin-treated wild type Escherichia coli ATCC 25922 assessed as bacterial growth inhibition by broth microdilution assay; type: functional; how it was run: as §1
Escherichia coli [3] = test: Antibiotic adjuvant activity against Rifampicin-treated wild type Escherichia coli ATCC 25922 assessed as bacterial growth inhibition by broth microdilution assay; type: functional; how it was run: as §1
Escherichia coli [4] = test: Antibiotic adjuvant activity against Erythromycin-treated wild type Escherichia coli ATCC 25922 assessed as bacterial growth inhibition by broth microdilution assay; type: functional; how it was run: as §1
Escherichia coli [5] = test: Antibiotic adjuvant activity against Kanamycin-treated wild type Escherichia coli ATCC 25922 assessed as bacterial growth inhibition by broth microdilution assay; type: functional; how it was run: as §1
Escherichia coli [6] = test: Antibiotic adjuvant activity against Novobiocin-treated wild type Escherichia coli ATCC 25922 assessed as bacterial growth inhibition by broth microdilution assay; type: functional; how it was run: as §1
Pseudomonas aeruginosa [7] = test: Antibiotic adjuvant activity against Penicillin G-treated Pseudomonas aeruginosa ATCC 9027 assessed as bacterial growth inhibition by broth microdilution assay; type: functional; how it was run: as §1
Pseudomonas aeruginosa [8] = test: Antibiotic adjuvant activity against Ampicillin-treated Pseudomonas aeruginosa ATCC 9027 assessed as bacterial growth inhibition by broth microdilution assay; type: functional; how it was run: as §1
Pseudomonas aeruginosa [9] = test: Antibiotic adjuvant activity against Rifampicin-treated Pseudomonas aeruginosa ATCC 9027 assessed as bacterial growth inhibition by broth microdilution assay; type: functional; how it was run: as §1
Pseudomonas aeruginosa [10] = test: Antibiotic adjuvant activity against Erythromycin-treated Pseudomonas aeruginosa ATCC 9027 assessed as bacterial growth inhibition by broth microdilution assay; type: functional; how it was run: as §1
Pseudomonas aeruginosa [11] = test: Antibiotic adjuvant activity against Kanamycin-treated Pseudomonas aeruginosa ATCC 9027 assessed as bacterial growth inhibition by broth microdilution assay; type: functional; how it was run: as §1
Pseudomonas aeruginosa [12] = test: Antibiotic adjuvant activity against Novobiocin-treated Pseudomonas aeruginosa ATCC 9027 assessed as bacterial growth inhibition by broth microdilution assay; type: functional; how it was run: as §1
Pseudomonas aeruginosa [13] = test: Antibiotic adjuvant activity against Erythromycin-treated Pseudomonas aeruginosa ATCC 9027 assessed as fold reduction in bacterial growth inhibition by broth microdilution assay; type: functional
[14] = Drug uptake in wild type Escherichia coli ATCC 25922 assessed as drug accumulation across outer membrane; type: ADME
How it was run: (§2)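 Cells were washed twice in PBS, aliquoted and pre-shaken 10 min at 37 °C. Compound was added and incubated 10 min at 37 °C, with CFU counted before and after. Samples were spun through cold silicone oil. Supernatants were quantified by LC-MS single-ion monitoring against calibration curves.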

[15] = Drug uptake in Pseudomonas aeruginosa ATCC 9027 assessed as drug accumulation across outer membrane; type: ADME; how it was run: as §2
Escherichia coli [16] = test: Antibiotic adjuvant activity against Erythromycin-treated wild type Escherichia coli ATCC 25922 assessed as fold reduction in bacterial growth inhibition by broth microdilution assay; type: functional
Escherichia coli [17] = test: Antibiotic adjuvant activity against Novobiocin-treated wild type Escherichia coli ATCC 25922 assessed as fold reduction in bacterial growth inhibition by broth microdilution assay; type: functional
Pseudomonas aeruginosa [18] = test: Antibacterial activity against Pseudomonas aeruginosa ATCC 9027 assessed as bacterial growth inhibition at 1000 ug/ml by broth microdilution assay; type: functional
Escherichia coli [19] = test: Antibacterial activity against wild type Escherichia coli ATCC 25922 assessed as bacterial growth inhibition at 100 ug/ml by broth microdilution assay; type: functional
Escherichia coli [20] = test: Antibacterial activity against wild type Escherichia coli ATCC 25922 assessed as bacterial growth inhibition by broth microdilution assay; type: functional
Pseudomonas aeruginosa [21] = test: Antibacterial activity against Pseudomonas aeruginosa ATCC 9027 assessed as bacterial growth inhibition by broth microdilution assay; type: functional

Row | Compound | MIC (Escherichia coli [1]) [µg/mL] | MIC (Escherichia coli [2]) [µg/mL] | MIC (Escherichia coli [3]) [µg/mL] | MIC (Escherichia coli [4]) [µg/mL] | MIC (Escherichia coli [5]) [µg/mL] | MIC (Escherichia coli [6]) [µg/mL] | MIC (Pseudomonas aeruginosa [7]) [µg/mL] | MIC (Pseudomonas aeruginosa [8]) [µg/mL] | MIC (Pseudomonas aeruginosa [9]) [µg/mL] | MIC (Pseudomonas aeruginosa [10]) [µg/mL] | MIC (Pseudomonas aeruginosa [11]) [µg/mL] | MIC (Pseudomonas aeruginosa [12]) [µg/mL] | fold change (FC) (Pseudomonas aeruginosa [13]) | Drug uptake [14] [nmol] | Drug uptake [15] [nmol] | MIC (Escherichia coli [20]) [µg/mL] | MIC (Pseudomonas aeruginosa [21]) [µg/mL] | other results
1 | Cl.Cl.N=C(N)c1ccc(NC(=O)CCC(=O)Nc2ccc(C(=N)N)cc2)cc1 | 64 | 16 | 4 | 128 | 64 | 64 | > 256 | 128 | 16 | 64 | > 64 | 256 | 2 | 1 | 0.9 | – | – | –
2 | Cl.Cl.N=C(N)Nc1ccc(NC(=O)CCC(=O)Nc2ccc(NC(=N)N)cc2)cc1 | 64 | 16 | 8 | 64 | 64 | 64 | > 256 | 128 | 16 | 64 | > 64 | 256 | 2 | 1.1 | 1.1 | – | – | fold change (FC) (Escherichia coli [16]): 2; fold change (FC) (Escherichia coli [17]): 2; inhibition at 1000 µg/mL (Pseudomonas aeruginosa [18]): 33%; inhibition at 100 µg/mL (Escherichia coli [19]): 18%
3 | Cl.Cl.N=C(N)Nc1ccc(NC(=O)CCC(=O)Nc2ccc(N)cc2)cc1 | 64 | 16 | 8 | 64 | 64 | 64 | > 256 | 128 | 16 | 64 | > 64 | 256 | 2 | 1.3 | 0.3 | – | – | fold change (FC) (Escherichia coli [16]): 2
4 | Cl.Cl.Nc1ccc(NC(=O)CCC(=O)Nc2ccc(N)cc2)cc1 | 64 | 16 | 8 | 128 | 64 | 128 | > 256 | 128 | 16 | 64 | > 64 | 256 | 2 | 3.3 | 2 | – | – | –
5 | CC1(C)S[C@@H]2[C@H](NC(=O)[C@H](N)c3ccccc3)C(=O)N2[C@H]1C(=O)O [AMPICILLIN] | – | – | – | – | – | – | – | – | – | – | – | – | – | < 0.06 | < 0.06 | 16 (≈ 45.8 µM) | 128 (≈ 366 µM) | –
6 | O=C(O)c1cn(C2CC2)c2cc(N3CCNCC3)c(F)cc2c1=O [CIPROFLOXACIN] | – | – | – | – | – | – | – | – | – | – | – | – | – | 2.4 | 1.8 | – | – | –
7 | CC[C@H]1OC(=O)[C@H](C)[C@@H](O[C@H]2C[C@@](C)(OC)[C@@H](O)[C@H](C)O2)[C@H](C)[C@@H](O[C@@H]2O[C@H](C)C[C@H](N(C)C)[C@H]2O)[C@](C)(O)C[C@@H](C)C(=O)[C@H](C)[C@@H](O)[C@]1(C)O [ERYTHROMYCIN] | – | – | – | – | – | – | – | – | – | – | – | – | – | – | – | 128 (≈ 174 µM) | 128 (≈ 174 µM) | –
8 | NC[C@H]1O[C@H](O[C@H]2[C@H](O)[C@@H](O[C@H]3O[C@H](CO)[C@@H](O)[C@H](N)[C@H]3O)[C@H](N)C[C@@H]2N)[C@H](O)[C@@H](O)[C@@H]1O [KANAMYCIN] | – | – | – | – | – | – | – | – | – | – | – | – | – | – | – | 64 (≈ 132 µM) | > 64 | –
9 | CO[C@@H]1[C@@H](OC(N)=O)[C@@H](O)[C@H](Oc2ccc3c(O)c(NC(=O)c4ccc(O)c(CC=C(C)C)c4)c(=O)oc3c2C)OC1(C)C [NOVOBIOCIN] | – | – | – | – | – | – | – | – | – | – | – | – | – | – | – | 128 (≈ 209 µM) | 256 (≈ 418 µM) | –
10 | CC1(C)S[C@@H]2[C@H](NC(=O)Cc3ccccc3)C(=O)N2[C@H]1C(=O)O [PENICILLIN G] | – | – | – | – | – | – | – | – | – | – | – | – | – | – | – | 64 (≈ 191 µM) | > 256 | –
11 | CO[C@H]1/C=C/O[C@@]2(C)Oc3c(C)c(O)c4c(O)c(c(/C=N/N5CCN(C)CC5)c(O)c4c3C2=O)NC(=O)/C(C)=C\C=C\[C@H](C)[C@H](O)[C@@H](C)[C@@H](O)[C@@H](C)[C@H](OC(C)=O)[C@@H]1C [RIFAMPIN] | – | – | – | – | – | – | – | – | – | – | – | – | – | – | – | 8 (≈ 9.72 µM) | 16 (≈ 19.4 µM) | –
